Laboratory results taken from ChEMBL document CHEMBL4368921, “Discovery of novel simplified isoxazole derivatives of sampangine as potent anti-cryptococcal agents” (2019).
Values after ≈ are worked out from the molar mass of the structure shown. Active and inactive are the calls of the source. No cut-off for these calls is given here.

How the values were obtained:
[1] = system: Cryptococcus neoformans; assay: Antifungal activity against Cryptococcus neoformans var. grubii H99 after 48 hrs by serial dilution method; format: functional
How it was run: (§1)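 Broth serial dilution per NCCLS. Medium was RPMI 1640 buffered with 0.165M MOPS, NaHCO3 (0.2%) and NaOH (0.27%). Strains were pre-grown in YPD at 30 °C with shaking. Inoculum 10³ CFU/mL; compounds in DMSO. Plates incubated at 35 °C for 48 h. MIC80 is the concentration giving 80% inhibition.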

[2] = system: Candida albicans; assay: Antifungal activity against Candida albicans SC5314 after 48 hrs by serial dilution method; format: functional; conditions: SC5314, 48 h; how it was run: as §1
[3] = system: Cryptococcus neoformans; assay: Antifungal activity against Cryptococcus neoformans var. grubii ATCC 34877 after 48 hrs by serial dilution method; format: functional; conditions: var. grubii ATCC 34877, 48 h; how it was run: as §1
[4] = system: Cryptococcus gattii; assay: Antifungal activity against Cryptococcus gattii ATCC 14116 after 48 hrs by serial dilution method; conditions: ATCC 14116, 48 h
[5] = system: Cryptococcus neoformans; assay: Antibiofilm activity against Cryptococcus neoformans var. grubii H99 at 0.062 to 8 ug/mL after 24 hrs by XTT analysis; format: functional, organism-based
How it was run: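 H99 cells at 1.0×10^6 CFU/mL in RPMI 1640 left to adhere 90 min at 37 °C. Non-adherent cells were removed and the wells washed three times with PBS. Fresh RPMI with drug (0.062-8 µg/mL) or drug-free control was added, then 24 h more at 37 °C. Formation rate by XTT reduction. Means ± SD of three independent experiments; ANOVA and t-test.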

SMILES | MIC80 [1] [µg/mL] | MIC80 [2] [µg/mL] | MIC80 [3] [µg/mL] | MIC80 [4] [µg/mL] | Activity [5]
O=C1c2ccsc2C(=O)c2c(-c3ccncc3)noc21 | 0.25 (≈ 0.886 µM) | 8 (≈ 28.3 µM) | 0.5 (≈ 1.77 µM) | 1 (≈ 3.54 µM) | –
CCCc1noc2c1C(=O)c1sccc1C2=O | 0.12 (≈ 0.485 µM) | 4 (≈ 16.2 µM) | 0.12 (≈ 0.485 µM) | 0.25 (≈ 1.01 µM) | Active
Cc1ccccc1-c1noc2c1C(=O)c1sccc1C2=O | 0.25 (≈ 0.847 µM) | > 64 | – | – | –
O=C1c2ccsc2C(=O)c2c(-c3ccccc3Cl)noc21 | 0.25 (≈ 0.792 µM) | > 64 | – | – | –
Cc1cccc(-c2noc3c2C(=O)c2sccc2C3=O)c1 | 1 (≈ 3.39 µM) | > 64 | – | – | –
C[C@@H](c1ncncc1F)[C@](O)(Cn1cncn1)c1ccc(F)cc1F [VORICONAZOLE] | 0.12 (≈ 0.344 µM) | 0.12 (≈ 0.344 µM) | 0.12 (≈ 0.344 µM) | 0.12 (≈ 0.344 µM) | –
O=C1c2ccsc2C(=O)c2c(-c3ccc(Br)cc3)noc21 | > 64 | > 64 | – | – | –
O=C1c2ccsc2C(=O)c2c(-c3cccs3)noc21 | 2 (≈ 6.96 µM) | > 64 | – | – | –

Second part, led by results:

MIC80 [1] [µg/mL] | MIC80 [2] [µg/mL] | MIC80 [3] [µg/mL] | MIC80 [4] [µg/mL] | SMILES | Activity [5]
0.25 (≈ 0.886 µM) | 8 (≈ 28.3 µM) | – | – | O=C1c2ccsc2C(=O)c2c(-c3ccccn3)noc21 | –
> 64 | > 64 | – | – | COc1cccc(-c2noc3c2C(=O)c2sccc2C3=O)c1 | –
0.25 (≈ 0.835 µM) | > 64 | – | – | O=C1c2ccsc2C(=O)c2c(-c3ccccc3F)noc21 | –
1 (≈ 3.39 µM) | > 64 | – | – | Cc1ccc(-c2noc3c2C(=O)c2sccc2C3=O)cc1 | –
